PLCb3 inh: human PLC-beta3 inhibitors, primary screen, biochemical, fluorescence. 1-phosphatidylinositol 4,5-bisphosphate phosphodiesterase beta-3 (Homo sapiens), Q01970. Purified PLC-beta3, fluorogenic substrate. inhibition, % at 12.2 µM. hit rate 0.18% among 370,000. AID 720704, 2013; in the data active = inhibition above about 11%
Tn6 DDE FP: inhibitors of Tn6 peptide binding to fibrin DD(E), primary screen, biochemical, fluorescence polarization, human fibrin, Tn6 probe; Fibrinogen beta chain (Homo sapiens), P02675; Fibrin DD(E) TRITC-Tn6 fluorescence polarization displacement; inhibition, % at 8.3 µM; hit rate 0.21% among 370,000; AID 720509, 2013;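 active = inhibition above a per-campaign cutoff: mean of compounds within control limits plus 3 SD, cut at about 15% in these data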
PLC-gamma1 inh: PLC-gamma1 enzyme inhibitors, primary screen, biochemical, fluorescence, purified enzyme | 1-phosphatidylinositol 4,5-bisphosphate phosphodiesterase gamma-1 (Homo sapiens), P19174 | fluorogenic substrate | inhibition, % at 12.2 µM | hit rate 0.84% among 370,000 | AID 720700, 2013; in the data active = inhibition above about 9.5%
NRP1-CendR mod: modulators of CendR peptide binding to NRP-1, primary screen, biochemical, fluorescence polarization, uHTS | Neuropilin-1 (Homo sapiens), O14786 | FAM-RPARPAR peptide binding to NRP-1 | inhibition, % at 25 µM | hit rate 0.85% among 360,000 | AID 602438, 2012;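 active = inhibition or corrected inhibition above about 18%, plus a signal ratio from 0.5 to 1.5, limit read from the data, passing the limit was not always enough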
Target sequence (O14786 whole entry, looked up): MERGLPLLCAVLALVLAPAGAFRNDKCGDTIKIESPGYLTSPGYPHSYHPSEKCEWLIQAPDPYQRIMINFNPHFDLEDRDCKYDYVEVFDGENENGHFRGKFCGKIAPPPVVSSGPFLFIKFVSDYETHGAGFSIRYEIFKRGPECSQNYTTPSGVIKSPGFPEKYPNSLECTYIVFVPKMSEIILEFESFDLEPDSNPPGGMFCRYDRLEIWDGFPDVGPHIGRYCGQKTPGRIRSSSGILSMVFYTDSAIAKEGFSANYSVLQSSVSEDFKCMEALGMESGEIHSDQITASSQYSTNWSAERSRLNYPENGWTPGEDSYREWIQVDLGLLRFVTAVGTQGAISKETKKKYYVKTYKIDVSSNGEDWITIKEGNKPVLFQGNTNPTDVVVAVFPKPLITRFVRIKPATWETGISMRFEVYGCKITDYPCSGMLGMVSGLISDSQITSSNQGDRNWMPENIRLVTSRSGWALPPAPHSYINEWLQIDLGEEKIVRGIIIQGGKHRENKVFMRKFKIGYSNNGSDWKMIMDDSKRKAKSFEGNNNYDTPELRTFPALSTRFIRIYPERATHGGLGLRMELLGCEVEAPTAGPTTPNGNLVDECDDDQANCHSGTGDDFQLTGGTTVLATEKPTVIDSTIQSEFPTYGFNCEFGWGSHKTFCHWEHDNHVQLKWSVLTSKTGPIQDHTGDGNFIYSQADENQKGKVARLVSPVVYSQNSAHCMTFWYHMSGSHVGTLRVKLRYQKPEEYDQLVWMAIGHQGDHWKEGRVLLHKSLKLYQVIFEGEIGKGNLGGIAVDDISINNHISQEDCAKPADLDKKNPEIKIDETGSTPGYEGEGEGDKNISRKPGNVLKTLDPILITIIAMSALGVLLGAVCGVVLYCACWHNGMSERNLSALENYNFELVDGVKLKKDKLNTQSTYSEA
KLK7 zymogen act: proKLK7 zymogen activators, primary screen, biochemical, fluorescence intensity | Kallikrein-7 (Homo sapiens), P49862 | purified proKLK7, EDANS-DABCYL substrate fluorescence; 100% is mature enzyme control, 0% vehicle | activation, % at 7 µM | hit rate 0.9% among 370,000;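 active = activation above the mean of all tested compounds plus 3 SD, computed per campaign excluding outliers beyond control limits, cut at about 13% in these data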
DDE Tn7 FP inh: inhibitors of Tn7 peptide binding to fibrin DD(E), primary screen, biochemical, fluorescence polarization, human fibrin, Tn7 probe | AID 720508, 2013 | inhibition, % at 8.3 µM | FP displacement of FITC-Tn7 peptide from fibrin DD(E); 0% = median of compound wells per plate | Fibrinogen beta chain (Homo sapiens), P02675 | hit rate 0.13% among 370,000;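 active = inhibition above the mean of compounds falling within the control limits plus 3 SD of them, cut at about 14% in these data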
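assay system = human clot-derived fibrin DD(E) complex | quantity = Fibrin-DD(E) at 2 µM final | timing = 10 min preincubation, 3 h with tracer, room temperature | signal = fluorescence polarization | measure = percent inhibition | benchmarks = high control wells with 10 µM unlabelled Aha-Tn7 peptide (full inhibition) | replicates = singlicate testing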
DDE Tn6 FP ctr: counter-screen hit for Tn6 peptide-fibrin DD(E) binding disruption; hit rate 2% among 680; TRITC-Tn6 fluorescence polarization displacement; 0% = median of compound wells, not DMSO; shares compounds with Tn6 DDE FP; inhibition, % at 8.3 µM;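 active = inhibition above the mean of test compounds lying between the control limits plus 3 SD of those, cut at about 14% in these data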
Tn6 DDE conf: inhibitors of Tn6 peptide binding to fibrin DD(E), confirmation, biochemical, fluorescence polarization, human fibrin, Tn6 probe; shares compounds with Tn6 DDE FP; FP displacement of TRITC-Tn6 peptide from DD(E); 0% = per-plate median of test wells; inhibition, % at 8.3 µM; hit rate 10% among 680; AID 720631, 2013;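 active = inhibition above the mean of compounds lying within the control limits plus 3 SD, cut at about 16% in these data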
Large screens that a line does not name were inactive (follow-up assays come after a bar, where shown). Compounds with a hit are over-represented: about 3% of the library has one in this group of screens.

COc1ccc(NC(=O)c2oc3ccccc3c2NC(=O)COc2ccccc2OC)c(OC)c1	Tn6 DDE FP 17.9 | DDE Tn6 FP ctr inactive | Tn6 DDE conf inactive
COCCCNc1nc2c(c(=O)[nH]c(=O)n2C)n1CC(O)COc1ccccc1C (configuration not stated)	Tn6 DDE FP 17.1 | DDE Tn6 FP ctr inactive | Tn6 DDE conf inactive
CC(=O)N1CCc2cc(S(=O)(=O)NCCC(=O)N(C)Cc3ccccc3F)ccc21	none (no result: NRP1-CendR mod)
Cc1cc2ccccc2n1CCNC(=O)c1ccc(S(=O)(=O)N2CCCCC2)cc1	Tn6 DDE FP 61.7 | DDE Tn6 FP ctr inactive | Tn6 DDE conf 31.4
O=C(Nc1ccc(Cl)cc1)N1CCSC1=NCc1ccccc1	none
Cc1cc(C)c2oc(=O)cc(CN3CCOCC3)c2c1	none
Cc1cc(C)c(/C=C(\C#N)S(=O)(=O)c2ccccc2)[nH]1	none
CCn1nc(C(=O)N[C@@H](CCSC)c2nc3ccccc3[nH]2)c2ccccc2c1=O	none
CC(C)(O)C(=O)NNC(=S)Nc1cccc(C(F)(F)F)c1	Tn6 DDE FP 17.4 | DDE Tn6 FP ctr inactive | Tn6 DDE conf inactive
O=C(Nc1ccc(NC(=O)c2cccs2)cc1)c1ccco1	none
Cc1cc2ccccc2n1CCNC(=O)Cc1ccccc1	Tn6 DDE FP 25.6 | DDE Tn6 FP ctr inactive | Tn6 DDE conf inactive
COC(=O)C1=C(C)N(CCCC(=O)O)C(=O)NC1c1ccc(Br)cc1 (configuration not stated)	none
COC(=O)[C@]12C[C@H](CC(=O)NCc3ccc(OC)c(OC)c3)C(=O)N(CCc3ccc(OC)c(OC)c3)C1=C[C@H](COCc1ccccc1)O[C@@H]2C	Tn6 DDE FP 15.3 (no result: NRP1-CendR mod) | DDE Tn6 FP ctr inactive | Tn6 DDE conf inactive
Cc1cccn2c(=O)c3cc(C(=O)NCc4ccc(F)cc4)c(=N)n(CC4CCCO4)c3nc12 (configuration not stated)	none
Cc1ccc(S(=O)(=O)N(C)[C@H]2C[C@H]3c4cc(-c5ccccc5C)ccc4CCN3C[C@H]2[C@H](C)O)cc1	none (no result: NRP1-CendR mod)
Cc1ccc(-c2csc3ncnc(N4CCN(c5ccccc5O)CC4)c23)cc1	Tn6 DDE FP 16.0 | DDE Tn6 FP ctr inactive | Tn6 DDE conf inactive
CC(C)CCn1c(=O)c2ccccc2n2c(CN3CCOCC3)nnc12	Tn6 DDE FP 15.7 | DDE Tn6 FP ctr inactive | Tn6 DDE conf inactive
CCCCCCCCN1C(=O)[C@@H](CC(=O)NCC23CC4CC(CC(C4)C2)C3)C[C@@]2(C(=O)OC)C1=C[C@H](C1CCCC1)O[C@@H]2C	none (no result: NRP1-CendR mod)
CC1CCC(NC(=O)C2CCC(CNc3c(N4CCCCC4)c(=O)c3=O)CC2)CC1 (configuration not stated)	Tn6 DDE FP 16.6 | DDE Tn6 FP ctr inactive | Tn6 DDE conf inactive
CC(C)N(Cc1cn(Cc2ccccc2)nn1)S(=O)(=O)c1ccc(F)cc1Br	none (no result: NRP1-CendR mod)
O=C(NCCc1ccccc1)c1ccc(S(=O)(=O)N2CCCCC2)cc1	none
COc1ccc(S[C@]2(C(=O)N3CCOCC3)CC(=O)N(C(=O)c3ccccc3)[C@@H]2c2ccc(OC)cc2)cc1	none (no result: NRP1-CendR mod)

Bioassay records (PubChem BioAssay)
